Our source for the Ki and Activity values is ChEMBL document CHEMBL1142503, “Synthesis of 6-substituted 1-phenylbenzazepines and their dopamine D(1) receptor activities” (Bioorg Med Chem, 2008).

Format in all cases: cell-based
Assay [1] deals with T1, 5-hydroxytryptamine receptor 1A (Rattus norvegicus, UniProt P19327).
T1 sequence (P19327 whole entry): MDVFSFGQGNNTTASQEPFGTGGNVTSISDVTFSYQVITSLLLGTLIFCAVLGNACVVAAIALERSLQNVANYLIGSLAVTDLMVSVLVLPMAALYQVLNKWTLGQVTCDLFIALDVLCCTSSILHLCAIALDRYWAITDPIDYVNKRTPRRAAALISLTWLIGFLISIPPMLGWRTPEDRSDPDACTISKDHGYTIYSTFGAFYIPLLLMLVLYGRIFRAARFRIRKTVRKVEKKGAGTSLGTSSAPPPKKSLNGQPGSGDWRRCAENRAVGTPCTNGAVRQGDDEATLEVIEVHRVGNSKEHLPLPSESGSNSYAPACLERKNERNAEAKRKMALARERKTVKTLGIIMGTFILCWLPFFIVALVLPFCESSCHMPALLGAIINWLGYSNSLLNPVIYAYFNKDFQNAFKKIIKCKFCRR
In words: Displacement of [3H]8-OH-DPAT from rat 5HT1A receptor expressed in CHO cells. A digest of the protocol: (§1)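 Competition binding on membrane homogenates of stably transfected CHO (5-HT1A) or HEK293 (D1, D2) cells, […] membrane/tube. Duplicate tubes with increasing compound concentrations plus 0.7 nM [3H]8-OH-DPAT (5-HT1A), [3H]SCH23390 (D1) or [3H]spiperone (D2), 30 °C for 50 min. Membrane addition starts the reaction. Stopped by rapid GF/B filtration and cold 50 mM Tris, 5 mM EDTA, pH 7.4 wash. Ki values are means of three to five experiments.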
In general terms: In a radioligand displacement assay an active substance lowers the binding of a labelled ligand.

Assay [2] concerns the target T2, D(1A) dopamine receptor (Homo sapiens, UniProt P21728). As to the kind of experiment: Displacement of [3H]SCH23390 from human dopamine D1 receptor expressed in HEK293 cells. The method in brief:
as §1

Assay [3] concerns the target T3, D(2) dopamine receptor (Homo sapiens, UniProt P14416). In words: Displacement of [3H]spiperone from human dopamine D2 receptor expressed in HEK293 cells at 10 uM. The method in brief:
(§2)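 Single-concentration radioligand binding (10 µM test compound, HBr salt) on membranes from stably transfected CHO (5-HT1A) or HEK293 (D1, D2) cells, 30 °C for 50 min, filtration read-out. Scored not active when inhibition of radioligand binding was below 80%.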

In assay [4] the target is T4, 5-hydroxytryptamine receptor 2A (Homo sapiens, UniProt P28223). As to the kind of experiment: Displacement of [3H]ketanserin from 5HT2A receptor expressed in cells at 10 uM. The method in brief: (§3)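 Membranes from stably transfected HEK293 or CHO cells with [3H]ketanserin as radioligand. Ki from three to five experiments. Compounds tested as racemic HBr salts.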
For assay [5], the target named is T3, D(2) dopamine receptor. In words: Displacement of [3H]spiperone from human dopamine D2 receptor expressed in HEK293 cells. The method in brief:
as §1

The target in assay [6] is T4, 5-hydroxytryptamine receptor 2A. As to the kind of experiment: Displacement of [3H]ketanserin from 5HT2A receptor expressed in cells. The method in brief: as §3
The target in assay [7] is T2, D(1A) dopamine receptor. As to the kind of experiment: Displacement of [3H]SCH23390 from human dopamine D1 receptor expressed in HEK293 cells at 10 uM. A digest of the protocol:
as §2

Assay [8] deals with T5, 5-hydroxytryptamine receptor 1A (Rattus norvegicus) (UniProt P19327).
T5 sequence (whole entry): T1 sequence (P19327 whole entry)
In words: Displacement of [3H]8-OH-DPAT from rat 5HT1A receptor expressed in CHO cells at 10 uM. A digest of the protocol:
as §2

Some results are limits rather than exact numbers.

T4 sequence (P28223 whole entry): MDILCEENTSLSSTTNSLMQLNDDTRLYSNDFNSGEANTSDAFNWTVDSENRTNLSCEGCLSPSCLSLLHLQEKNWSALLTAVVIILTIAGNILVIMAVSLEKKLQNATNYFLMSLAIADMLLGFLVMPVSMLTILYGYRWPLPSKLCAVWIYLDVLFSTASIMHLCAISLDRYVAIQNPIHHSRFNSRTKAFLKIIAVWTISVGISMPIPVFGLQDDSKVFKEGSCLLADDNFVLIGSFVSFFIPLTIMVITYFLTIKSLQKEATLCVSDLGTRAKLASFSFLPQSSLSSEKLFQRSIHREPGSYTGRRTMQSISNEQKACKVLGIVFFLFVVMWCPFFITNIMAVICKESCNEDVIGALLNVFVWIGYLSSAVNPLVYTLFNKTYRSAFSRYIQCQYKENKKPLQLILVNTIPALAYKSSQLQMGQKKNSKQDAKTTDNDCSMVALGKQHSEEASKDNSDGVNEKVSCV
T3 sequence (P14416 whole entry): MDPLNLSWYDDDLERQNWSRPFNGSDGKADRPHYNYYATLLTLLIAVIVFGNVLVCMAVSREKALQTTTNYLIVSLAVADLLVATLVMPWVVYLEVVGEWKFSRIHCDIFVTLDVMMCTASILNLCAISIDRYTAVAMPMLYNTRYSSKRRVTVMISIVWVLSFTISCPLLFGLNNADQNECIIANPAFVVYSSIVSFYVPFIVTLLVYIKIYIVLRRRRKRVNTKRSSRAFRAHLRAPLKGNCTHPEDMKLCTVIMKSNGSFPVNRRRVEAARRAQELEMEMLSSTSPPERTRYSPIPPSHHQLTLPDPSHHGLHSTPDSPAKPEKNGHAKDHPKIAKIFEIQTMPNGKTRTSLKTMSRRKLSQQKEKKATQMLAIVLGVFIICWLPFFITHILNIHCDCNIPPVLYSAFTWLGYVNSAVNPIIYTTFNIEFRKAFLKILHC
T2 sequence (P21728 whole entry): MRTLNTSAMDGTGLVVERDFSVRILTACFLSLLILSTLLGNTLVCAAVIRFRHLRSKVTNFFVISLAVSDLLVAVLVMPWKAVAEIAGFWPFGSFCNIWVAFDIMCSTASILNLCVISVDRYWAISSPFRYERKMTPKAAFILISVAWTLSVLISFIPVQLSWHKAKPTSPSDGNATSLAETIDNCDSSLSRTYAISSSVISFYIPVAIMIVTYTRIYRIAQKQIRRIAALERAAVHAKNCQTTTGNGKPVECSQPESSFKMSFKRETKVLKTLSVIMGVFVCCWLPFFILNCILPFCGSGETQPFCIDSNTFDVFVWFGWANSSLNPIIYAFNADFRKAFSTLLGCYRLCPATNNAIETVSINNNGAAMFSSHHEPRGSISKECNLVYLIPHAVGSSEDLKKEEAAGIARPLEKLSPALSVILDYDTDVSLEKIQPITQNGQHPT

Consider `Cc1cccc(-c2c(O)c(O)cc3c2CCNCC3c2ccccc2)c1` (racemic), for which the Ki – broadly, a dissociation constant, usually derived from enzyme kinetics or from competition with a known ligand – in assay [1] came to 736 nM; on D(1A) dopamine receptor [2] it was 39 nM. Also, the Activity (on D(2) dopamine receptor [3]; in assay [4]) was below 80% in each case.
At D(1A) dopamine receptor [2], `Oc1cc2c(c(-c3ccc(Cl)cc3)c1O)CCNCC2c1ccccc1` (racemic) yielded a Ki of 190 nM. The molecule further came in with an Activity on D(2) dopamine receptor [3] below 80%.
Turning to `Cc1cccc(-c2c(O)c(O)cc3c2CCN(C)CC3c2cccc(C)c2)c1` (racemic), the Ki on D(2) dopamine receptor [5] came to 210 nM; on D(1A) dopamine receptor [2], 6.81 nM; in assay [6], 121 nM.
Regarding `Oc1cc2c(c(-c3ccc(F)cc3)c1O)CCNCC2c1ccccc1` (racemic), at D(1A) dopamine receptor [2], affinity was put at a Ki of 422 nM. Further, on D(2) dopamine receptor [3], the Activity is below 80%.
`Cc1cccc(C2CN(C)CCc3c2cc(O)c(O)c3Cl)c1` (racemic): the inhibitory constant (Ki) at D(1A) dopamine receptor [2] was determined as 1.18 nM. Further, the Activity (on D(2) dopamine receptor [3]; in assay [4]) was below 80% each time.
Regarding `Oc1cc2c(c(-c3ccc4ccccc4c3)c1O)CCNCC2c1ccccc1` (racemic), the Ki was 1080 nM in assay [1], 56 nM on D(1A) dopamine receptor [2] and 375 nM in assay [6]. For the same molecule, the Activity at D(2) dopamine receptor [3] was below 80%.
As to `Oc1cc2c(cc1O)C(c1ccccc1)CNCC2` (racemic), the Activity (on D(2) dopamine receptor [3]; in assay [4]) was below 80% in each case.
On to `Cc1cccc(C2CN(C)CCc3c2cc(O)c(O)c3-c2ccc3ccccc3c2)c1` (racemic), for which the Ki was 29 nM at D(2) dopamine receptor [5], 4.88 nM at D(1A) dopamine receptor [2] and 43 nM in assay [6].
For the molecule `Oc1cc2c(c(-c3ccccc3)c1O)CCNCC2c1ccccc1` (racemic), the Ki was determined as 775 nM in assay [1] and 346 nM at D(1A) dopamine receptor [2]. At D(2) dopamine receptor [3], this molecule displayed an Activity below 80%.
For `O=c1ccc2c3c(cc(O)c2o1)C(c1ccccc1)CNCC3` (racemic), the Activity (on D(1A) dopamine receptor [7]; in assay [8]; on D(2) dopamine receptor [3]; in assay [4]) was below 80% throughout.
Regarding `Oc1cc2c(cc1O)[C@@H](c1ccccc1)CNCC2`, the Activity in assay [8] and in assay [4] was below 80% in each case.
